Data from ChEMBL document CHEMBL1153177, “Exploring SAR features in diverse library of 4-cyanomethyl-pyrazole-3-carboxamides suitable for further elaborations as CB1 antagonists” (Bioorg Med Chem Lett, 2010).

How the values were obtained:
Cannabinoid receptor 1 [1] = target: T1, Cannabinoid receptor 1 (Homo sapiens, UniProt P21554); assay type: functional, cell-based, CHO-K1
[2] = Octanol-water partition coefficient, log D of the compound; assay type: physicochemical
Cannabinoid receptor 1 [3] = target: T1, Cannabinoid receptor 1; assay: Inverse agonist activity at human recombinant CB1 receptor expressed in CHO-K1 cells assessed as stimulation of GTPgammaS binding; assay type: functional, cell-based
Procedure, shortened: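 Membranes came from CHO-K1 cells stably transfected with recombinant human CB1. Efficacy above 100% was taken as inverse agonist activity. IC50 values are the mean of at least two determinations.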

T1 sequence (P21554 whole entry): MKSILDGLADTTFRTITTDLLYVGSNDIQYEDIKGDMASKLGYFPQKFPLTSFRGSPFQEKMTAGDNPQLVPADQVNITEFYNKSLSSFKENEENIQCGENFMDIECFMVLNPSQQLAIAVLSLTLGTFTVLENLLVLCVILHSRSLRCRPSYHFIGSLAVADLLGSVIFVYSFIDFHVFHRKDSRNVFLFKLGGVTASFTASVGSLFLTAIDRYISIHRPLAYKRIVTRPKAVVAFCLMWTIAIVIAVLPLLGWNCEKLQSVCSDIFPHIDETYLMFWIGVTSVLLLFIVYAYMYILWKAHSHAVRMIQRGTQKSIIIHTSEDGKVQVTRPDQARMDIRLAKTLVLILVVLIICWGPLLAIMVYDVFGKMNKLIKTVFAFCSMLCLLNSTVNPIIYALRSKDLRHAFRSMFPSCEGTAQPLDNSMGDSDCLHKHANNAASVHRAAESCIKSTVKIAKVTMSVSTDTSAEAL

| Structure (SMILES) | IC50 (Cannabinoid receptor 1 [1]) [nM] | logD [2] | IC50 (Cannabinoid receptor 1 [3]) [nM] |
| --- | --- | --- | --- |
| N#CCc1c(C(=O)NCCN2CCCCC2)nn(-c2ccccc2Cl)c1-c1ccc(Cl)cc1 | 1110 | 2.9 |  |
| COC(=O)C(NC(=O)c1nn(-c2ccccc2Cl)c(-c2ccc(Cl)cc2)c1CC#N)C(C)C (stereo not drawn) | 7.3 |  |  |
| N#CCc1c(C(=O)N2Cc3ccc(Br)cc3C2)nn(-c2ccccc2Cl)c1-c1ccc(Cl)cc1 | 0.22 |  |  |
| N#CCc1c(C(=O)NC2CCc3ccccc32)nn(-c2ccccc2Cl)c1-c1ccc(Cl)cc1 (stereo not drawn) | 0.41 |  |  |
| N#CCc1c(C(=O)N2CCCCC2c2ccc(F)cc2)nn(-c2ccccc2Cl)c1-c1ccc(Cl)cc1 (stereo not drawn) | 23 |  |  |
| CCC(CC)NC(=O)c1nn(-c2ccccc2Cl)c(-c2ccc(Cl)cc2)c1CC#N | 5.8 |  |  |
| N#CCc1c(C(=O)NC2CCCCCC2)nn(-c2ccccc2Cl)c1-c1ccc(Cl)cc1 | 0.49 |  |  |
| N#CCc1c(C(=O)N[C@@H]2C[C@H]3CC[C@@H]2C3)nn(-c2ccccc2Cl)c1-c1ccc(Cl)cc1 | 2.2 |  |  |
| COC(=O)C(Cc1ccccc1)NC(=O)c1nn(-c2ccccc2Cl)c(-c2ccc(Cl)cc2)c1CC#N (stereo not drawn) | 1.2 |  |  |
| CC(C)C(NC(=O)c1nn(-c2ccccc2Cl)c(-c2ccc(Cl)cc2)c1CC#N)C(=O)O (stereo not drawn) | 6250 |  |  |
| N#CCc1c(C(=O)N2CCC(c3ccc(F)cc3)CC2)nn(-c2ccccc2Cl)c1-c1ccc(Cl)cc1 | 1 |  |  |
| N#CCc1c(C(=O)N2CCN(c3ncccn3)CC2)nn(-c2ccccc2Cl)c1-c1ccc(Cl)cc1 | 3.8 |  |  |
| N#CCc1c(C(=O)N2CCC(c3ccc(F)cc3)C2)nn(-c2ccccc2Cl)c1-c1ccc(Cl)cc1 (stereo not drawn) | 9.2 |  |  |
| N#CCc1c(C(=O)NC(Cc2ccccc2)C(=O)O)nn(-c2ccccc2Cl)c1-c1ccc(Cl)cc1 (stereo not drawn) | 4450 |  |  |
| N#CCc1c(C(=O)N2CCC(O)(Cc3ccccc3)CC2)nn(-c2ccccc2Cl)c1-c1ccc(Cl)cc1 | 3.4 |  |  |
| N#CCc1c(C(=O)N2CCCC2c2ccc(F)cc2)nn(-c2ccccc2Cl)c1-c1ccc(Cl)cc1 (stereo not drawn) | 27 |  |  |
| N#CCc1c(C(=O)N2Cc3ccc(F)cc3C2)nn(-c2ccccc2Cl)c1-c1ccc(Cl)cc1 | 5.7 |  |  |

| Structure (SMILES) | IC50 (Cannabinoid receptor 1 [1]) [nM] | logD [2] | IC50 (Cannabinoid receptor 1 [3]) [nM] |
| --- | --- | --- | --- |
| CN(Cc1ccc(F)cc1)C(=O)c1nn(-c2ccccc2Cl)c(-c2ccc(Cl)cc2)c1CC#N | 5.6 | 4.2 |  |
| N#CCc1c(C(=O)N2CCC(c3ccccc3C(=O)O)CC2)nn(-c2ccccc2Cl)c1-c1ccc(Cl)cc1 | 2810 |  |  |
| N#CCc1c(C(=O)NN2CCCCC2)nn(-c2ccccc2Cl)c1-c1ccc(Cl)cc1 | 7.5 | 3.6 |  |
| N#CCc1c(C(=O)N2CCC(O)(c3ccc(F)cc3)CC2)nn(-c2ccccc2Cl)c1-c1ccc(Cl)cc1 | 3 |  |  |
| C[C@H]1CC[C@H](NC(=O)c2nn(-c3ccccc3Cl)c(-c3ccc(Cl)cc3)c2CC#N)CC1 | 1.6 |  |  |
| CS(=O)(=O)C1CCN(C(=O)c2nn(-c3ccccc3Cl)c(-c3ccc(Cl)cc3)c2CC#N)CC1 | 17 |  |  |
| N#CCc1c(C(=O)NC2CCCCC2)nn(-c2ccccc2Cl)c1-c1ccc(Cl)cc1 | 1.9 | 3.5 |  |
| N#CCc1c(C(=O)N2CCc3ccccc3C2)nn(-c2ccccc2Cl)c1-c1ccc(Cl)cc1 | 5.7 |  |  |
| N#CCc1c(C(=O)NN2CCOCC2)nn(-c2ccccc2Cl)c1-c1ccc(Cl)cc1 | 71 |  |  |
| N#CCc1c(C(=O)N2CCN(c3ccccc3)CC2)nn(-c2ccccc2Cl)c1-c1ccc(Cl)cc1 | 13 |  |  |
| N#CCc1c(C(=O)N2CC[C@@H](OCc3ccc(F)cc3)C2)nn(-c2ccccc2Cl)c1-c1ccc(Cl)cc1 | 20 |  |  |
| CC(=O)C1CCN(C(=O)c2nn(-c3ccccc3Cl)c(-c3ccc(Cl)cc3)c2CC#N)CC1 | 199 |  |  |
| N#CCc1c(C(=O)NN2CCCCCC2)nn(-c2ccccc2Cl)c1-c1ccc(Cl)cc1 | 0.52 |  |  |
| COC(=O)c1ccccc1C1CCN(C(=O)c2nn(-c3ccccc3Cl)c(-c3ccc(Cl)cc3)c2CC#N)CC1 | 2.2 |  |  |
| CS(=O)(=O)N1CCC(NC(=O)c2nn(-c3ccccc3Cl)c(-c3ccc(Cl)cc3)c2CC#N)CC1 | 31 |  |  |
| N#CCc1c(C(=O)N[C@@H]2c3ccccc3C[C@@H]2O)nn(-c2ccccc2Cl)c1-c1ccc(Cl)cc1 (single isomer, unassigned) | 7.8 |  |  |
| N#CCc1c(C(=O)N[C@H]2c3ccccc3C[C@H]2O)nn(-c2ccccc2Cl)c1-c1ccc(Cl)cc1 (single isomer, unassigned) | 1.7 |  |  |

The remaining lines, values ahead:

| IC50 (Cannabinoid receptor 1 [1]) [nM] | logD [2] | IC50 (Cannabinoid receptor 1 [3]) [nM] | Structure (SMILES) |
| --- | --- | --- | --- |
| 19 | 4 |  | N#CCc1c(C(=O)Nc2cnc3ccccc3c2)nn(-c2ccccc2Cl)c1-c1ccc(Cl)cc1 |
| 15 |  |  | Cc1cc(CNC(=O)c2nn(-c3ccccc3Cl)c(-c3ccc(Cl)cc3)c2CC#N)no1 |
| 2.1 |  |  | N#CCc1c(C(=O)N2CCc3ccc(C(F)(F)F)cc3C2)nn(-c2ccccc2Cl)c1-c1ccc(Cl)cc1 |
| 5.8 | 4.4 | 1.2 | N#CCc1c(C(=O)NCc2ccc(Br)cc2)nn(-c2ccccc2Cl)c1-c1ccc(Cl)cc1 |
| 4.1 | 4.1 |  | N#CCc1c(C(=O)NCc2ccccc2F)nn(-c2ccccc2Cl)c1-c1ccc(Cl)cc1 |
| 1.6 | 4.6 |  | N#CCc1c(C(=O)NCc2ccc(Cl)cc2Cl)nn(-c2ccccc2Cl)c1-c1ccc(Cl)cc1 |
| 1.2 | 4.4 |  | N#CCc1c(C(=O)NCc2ccc(Cl)cc2)nn(-c2ccccc2Cl)c1-c1ccc(Cl)cc1 |
| 7 | 4.6 |  | N#CCc1c(C(=O)NCc2c(Cl)cccc2Cl)nn(-c2ccccc2Cl)c1-c1ccc(Cl)cc1 |
| 0.7 | 4.4 |  | N#CCc1c(C(=O)NCc2ccc(F)c(Br)c2)nn(-c2ccccc2Cl)c1-c1ccc(Cl)cc1 |
| 14 |  |  | N#CCc1c(C(=O)Nc2ccc(C(F)(F)F)nc2)nn(-c2ccccc2Cl)c1-c1ccc(Cl)cc1 |
| 55 | 3.8 |  | N#CCc1ccc(NC(=O)c2nn(-c3ccccc3Cl)c(-c3ccc(Cl)cc3)c2CC#N)cc1 |
| 16 |  |  | N#CCc1c(C(=O)NCCc2ccccc2)nn(-c2ccccc2Cl)c1-c1ccc(Cl)cc1 |
| 2.1 | 4.1 |  | N#CCc1c(C(=O)NCc2ccc(F)cc2)nn(-c2ccccc2Cl)c1-c1ccc(Cl)cc1 |
| 18 | 4.4 |  | N#CCc1c(C(=O)Nc2cccnc2Cl)nn(-c2ccccc2Cl)c1-c1ccc(Cl)cc1 |
| 4.2 | 3.8 |  | N#CCc1c(C(=O)NCc2ccc(C#N)cc2)nn(-c2ccccc2Cl)c1-c1ccc(Cl)cc1 |
| 2.6 | 4.4 |  | N#CCc1c(C(=O)NCc2cccc(Cl)c2)nn(-c2ccccc2Cl)c1-c1ccc(Cl)cc1 |
| 57 | 3.3 |  | N#CCc1c(C(=O)Nc2cccnc2)nn(-c2ccccc2Cl)c1-c1ccc(Cl)cc1 |
| 11 | 4.2 |  | N#CCc1c(C(=O)Nc2ccc(F)cc2)nn(-c2ccccc2Cl)c1-c1ccc(Cl)cc1 |
| 0.51 | 4.5 |  | N#CCc1c(C(=O)NCc2ccc(Br)cc2F)nn(-c2ccccc2Cl)c1-c1ccc(Cl)cc1 |
